Like-named read-outs stand apart in the source and are kept apart here.

One data set has as its target SARS-CoV-2 3CL^pro (Severe acute respiratory syndrome coronavirus 2, UniProt P0DTD1). In kind it is biochemical.
The nature of data set [1]: Microsomal stability assay, human. In kind it is in vitro ADME. Particulars: microsomes, pH 7.41. In outline:
(§1)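 Liver microsomes in 100 mM potassium buffer with 5 mM MgCl₂, pH 7.41; test compound at 1 μM. Compound-microsome spiking mix (1.5 μM compound, 0.75 mg/mL microsomes) pre-incubated at 37 °C for 5 min, then started with NADPH (6 mM stock). Sampled at 0, 5, 15, 30 and 45 min, quenched with acetonitrile containing internal standard, centrifuged; supernatant diluted in water for LC/MS.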

Data set [2] in a line: Microsomal stability assay, mouse. In kind it is in vitro ADME. Particulars: microsomes, pH 7.41. The procedure, abridged:
as §1

Data set [3] can be described thus: Single-dose pharmacokinetics in ICR mice. The class given is in vivo. The following applies: single-dose oral administration 20 mg/kg. In outline: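 Mice randomly split into IV and PO groups, three per group; single dose 10 mg/kg IV or 20 mg/kg oral. After oral dosing, blood taken at 0.25, 0.5, 1, 2, 4, 6, 8 and 24 h. Plasma (20 μL) protein-precipitated with methanol containing 100 ng/mL internal standard, vortexed, centrifuged at 18000g for 10 min, analysed by LC-MS/MS. AUC(0-t) derived by pharmacokinetic modelling.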

As for `CC(C)(C)OC(=O)N[C@H](C(=O)N1[C@@H]2CC[C@@H](C2)[C@H]1C(=O)N[C@@H](C[C@@H]1CCNC1=O)C(=O)c1nc2ccccc2s1)C(C)(C)C` [11a, tert-butyl ((S)-1-((1R,3S,4S)-3-(((S)-1-(benzo[d]thiazol-2-yl)-1-oxo-3-((S)-2-oxopyrrolidin-3-yl)propan-2-yl)carbamoyl)-2-azabicyclo[2.2.1]heptan-2-yl)-3,3-dimethyl-1-oxobutan-2-yl)carbamate], the “decrease of 3CL^pro inhibitory activity compared to 11b” value at SARS-CoV-2 3CL^pro turned out to be 45 folds.
`CC(C)(C)[C@H](NC(=O)C(F)(F)F)C(=O)N1[C@@H]2CC[C@@H](C2)[C@H]1C(=O)N[C@@H](C[C@@H]1CCNC1=O)C(=O)c1nc2ccccc2s1` [11b, (1R,3S,4S)-N-((S)-1-(benzo[d]thiazol-2-yl)-1-oxo-3-((S)-2-oxopyrrolidin-3-yl)propan-2-yl)-2-((S)-3,3-dimethyl-2-(2,2,2-trifluoroacetamido)butanoyl)-2-azabicyclo[2.2.1]heptane-3-carboxamide]: the half-life – broadly, the time needed for the level to fall by half in the phase considered – at 0.75 h, 1 µM in data set [1] is 11.6 min; in data set [2], 7.74 min.
In the case of `CC(C)(F)C(=O)N[C@H](C(=O)N1[C@@H]2CC[C@@H](C2)[C@H]1C(=O)N[C@@H](C[C@@H]1CCNC1=O)C(=O)c1nc2ccccc2s1)C(C)(C)C` [11c, (1R,3S,4S)-N-((S)-1-(benzo[d]thiazol-2-yl)-1-oxo-3-((S)-2-oxopyrrolidin-3-yl)propan-2-yl)-2-((S)-2-(2-fluoro-2-methylpropanamido)-3,3-dimethylbutanoyl)-2-azabicyclo[2.2.1]heptane-3-carboxamide], the half-life at 0.75 h, 1 µM in data set [1] was 18 min; in data set [2], 4.82 min. Besides, the “decrease of 3CL^pro inhibitory activity compared to 11b” value on SARS-CoV-2 3CL^pro (ratio of IC50 to that of 11b) is listed as 11 folds.
Take `[2H]C([2H])([2H])C(=O)N[C@H](C(=O)N1[C@@H]2CC[C@@H](C2)[C@H]1C(=O)N[C@@H](C[C@@H]1CCNC1=O)C(=O)c1nc2ccccc2s1)C(C)(C)C` [11d, (1R, 3S, 4S)-2-((S)-2-(acetamido-2,2,2-d3)-3,3-dimethylbutanoyl) -N-((S)-1-(benzo[d]thiazol-2-yl)-1-oxo-3-((S)-2-oxopyrrolidin-3-yl)propan-2-yl)-2-azabicyclo [2.2.1] heptane-3-carboxamide]: the half-life at 0.75 h, 1 µM is 42.2 min in data set [1] and 33.8 min in data set [2]. In addition, the “decrease of 3CL^pro inhibitory activity compared to 11b” value at SARS-CoV-2 3CL^pro stood at 5 folds.
In the case of `CC(C)(C)[C@H](NS(=O)(=O)C(F)(F)F)C(=O)N1[C@@H]2CC[C@@H](C2)[C@H]1C(=O)N[C@@H](C[C@@H]1CCNC1=O)C(=O)c1nc2ccccc2s1` [11e, (1R, 3S, 4S)-N-((S)-1-(benzo[d]thiazol-2-yl)-1-oxo-3-((S)-2-oxopyrrolidin-3-yl)propan-2-yl)-2-((S)-3,3-dimethyl-2-((trifluoromethyl)sulfonamido)butanoyl)-2-azabicyclo [2.2.1] heptane-3-carboxamide], the half-life at 1 μM in data set [1] was > 120 min. In addition, in data set [2], the half-life at 1 μM is > 120 min. Moreover, in data set [3], the “AUC(0-t) higher than that of 11b” value was found to be 2.4 times and the “AUC(0-t) higher than that of nirmatrelvir” value worked out at 5 times. The “decrease of 3CL^pro inhibitory activity compared to 11b” value at SARS-CoV-2 3CL^pro came out at 8 folds.
As to `CN(C)S(=O)(=O)N[C@H](C(=O)N1[C@@H]2CC[C@@H](C2)[C@H]1C(=O)N[C@@H](C[C@@H]1CCNC1=O)C(=O)c1nc2ccccc2s1)C(C)(C)C` [11f, (1R, 3S, 4S)-N-((S)-1-(benzo[d]thiazol-2-yl)-1-oxo-3-((S)-2-oxopyrrolidin-3-yl)propan-2-yl)-2-((S)-2-((N,N-dimethylsulfamoyl)amino)-3,3-dimethylbutanoyl)-2-azabicyclo [2.2.1] heptane-3-carboxamide], the half-life at 0.75 h, 1 µM was determined as 3.25 min in data set [1] and 0.85 min in data set [2].
For `CC(C)(C)OC[C@H](NS(=O)(=O)C(F)(F)F)C(=O)N1[C@@H]2CC[C@@H](C2)[C@H]1C(=O)N[C@@H](C[C@@H]1CCNC1=O)C(=O)c1nc2ccccc2s1` [11g, (1R, 3S, 4S)-N-((S)-1-(benzo[d]thiazol-2-yl)-1-oxo-3-((S)-2-oxopyrrolidin-3-yl)propan-2-yl)-2-(O-(tert-butyl)-N-((trifluoromethyl)sulfonyl)-L-seryl)-2-azabicyclo [2.2.1] heptane-3-carboxamide], at SARS-CoV-2 3CL^pro, the “decrease of enzyme activity compared to 11e” value came out at 3 times.
Same read-out and setting: in the case of `COc1ccc(C[C@H](NS(=O)(=O)C(F)(F)F)C(=O)N2[C@@H]3CC[C@@H](C3)[C@H]2C(=O)N[C@@H](C[C@@H]2CCNC2=O)C(=O)c2nc3ccccc3s2)cc1` [11h, (1R, 3S, 4S)-N-((S)-1-(benzo[d]thiazol-2-yl)-1-oxo-3-((S)-2-oxopyrrolidin-3-yl)propan-2-yl)-2-((S)-3-(4-methoxyphenyl)-2-((trifluoromethyl)sulfonamido)propanoyl)-2-azabicyclo [2.2.1] heptane-3-carboxamide] it was 6 times.
Turning to `CC(C)(C)[C@H](NC(=O)C(F)(F)F)C(=O)N1C[C@H]2[C@@H]([C@H]1C(=O)N[C@H](C#N)C[C@@H]1CCNC1=O)C2(C)C` [nirmatrelvir, reference compound], the figures for the half-life at 0.75 h, 1 µM in data set [1] and in data set [2] were 35.5 min and 17.7 min, respectively.

(Values after publication PMC10204345 (European Journal of Medicinal Chemistry, 2023).)
